# Reference: ChEMBL document CHEMBL4396895, “Identification and Optimization of Novel Cathepsin C Inhibitors Derived from EGFR Inhibitors” (J Med Chem, 2019)
# Calls of active or inactive are those of the source. No cut-off for these calls is given here.
# Assays:
# [1] = biological target: T1, Epidermal growth factor receptor (Homo sapiens, UniProt P00533); experiment: Inhibition of EGFR (unknown origin) up to 10 uM using biotin-labelled peptide as substrate preincubated for 2 hrs followed by substrate addition and measured after 30 mins by HTRF FRET assay
# Outline: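 EGFR WT was used at 0.1 nM final in 50 mM HEPES pH 7.0, 0.02% NaN3, 0.01% BSA, 0.1 mM orthovanadate, 10 mM MgCl2, 2.5 mM DTT, 6.25 nM SEB. It was preincubated with compound for 2 h. Biotin-peptide (1.4 μM) and ATP (20 μM) were then added for 30 min at RT. Read-out was HTRF/TR-FRET (Ex 320, Em 615/665 nm) with a sigmoidal curve fit.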
# [2] = Intrinsic clearance in mouse liver microsomes assessed per mg protein measured after 60 mins in presence of NADPH by LC-MS/MS analysis; type: ADME, Microsome; conditions: read-out: CLH
# [3] = Intrinsic clearance in rat liver microsomes assessed per mg protein measured after 60 mins in presence of NADPH by LC-MS/MS analysis; type: ADME, Microsome; conditions: read-out: CLH
# Dipeptidyl peptidase 1 [4] = biological target: T2, Dipeptidyl peptidase 1 (Homo sapiens, UniProt P53634); experiment: Inhibition of CatL-activated recombinant human C-terminal His10-tagged cathepsin C (25 to 463 residues) expressed in mouse myeloma cells using Gly-Phe-AFC as substrate preincubated for 3 hrs followed by substrate addition and measured after 60 mins; type: cell-free
# Outline: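 Activated rhCatC was diluted to 4.4 nM in 25 mM MES, 50 mM NaCl, 5 mM DTT, 0.01% Triton X-100, pH 6.0. It was preincubated with compound (added in 10% DMSO) for 3 h at RT. Gly-Phe-AFC was then added to 100 μM final and read as fluorescence after 60 min. IC50 came from a sigmoidal nonlinear fit; values are means of at least two experiments.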
# [5] = biological target: T1, Epidermal growth factor receptor; experiment: Inhibition of EGFR (unknown origin) using biotin-labelled peptide as substrate preincubated for 2 hrs followed by substrate addition and measured after 30 mins by HTRF FRET assay
# [6] = Intrinsic clearance in human liver microsomes assessed per mg protein measured after 60 mins in presence of NADPH by LC-MS/MS analysis; type: ADME, Microsome; conditions: read-out: CLH
# Dipeptidyl peptidase 1 [7] = biological target: T2, Dipeptidyl peptidase 1; experiment: Inhibition of cathepsin C in human U937 cells using H-Gly-Phe-AFC as substrate preincubated for 4 hrs followed by substrate addition and measured after 60 mins; type: cell-based
# Outline: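 THP1 or U937 cells, grown in RPMI 1640 with 10% FBS, were seeded at 1.0 × 10^6/mL. They were preincubated with threefold serial dilutions of compound for 4 h at 37 °C. H-Gly-Phe-AFC was then added from a 100 μM solution and fluorescence was read after 60 min at 37 °C. Values are means of at least two experiments.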
# Mus musculus [8] = experiment: Protection against C57BL/6 mouse model of caerulein-induced acute pancreatitis assessed as reduction in CatC activity at 20 mg/kg, po pretreated twice daily for 6 days followed by caerulein-challenge at 1 hr interval for 8 hrs and measured 1 hr post-last caerulein-challenge
# Mus musculus [9] = experiment: Protection against C57BL/6 mouse model of caerulein-induced acute pancreatitis at 20 mg/kg, po pretreated twice daily for 6 days followed by caerulein-challenge at 1 hr interval for 8 hrs and measured 1 hr post-last caerulein-challenge by H and E staining-based histological analysis
inhibition [1],microsomal CLint [2],microsomal CLint [3],IC50 (Dipeptidyl peptidase 1 [4]),IC50 [5],microsomal CLint [6],IC50 (Dipeptidyl peptidase 1 [7]),SMILES,Activity (Mus musculus [8]),Activity (Mus musculus [9])
inactive,26.3 µL/min/mg,39.7 µL/min/mg,810 nM,> 10000 nM,5.4 µL/min/mg,537 to 538 nM,C=CC(=O)Nc1cccc(Oc2nc(Nc3ccc(N4CCN(C)CC4)cc3OC)ccc2Cl)c1,–,–
–,–,–,–,–,–,–,N#Cc1ccc(-c2ccc(C[C@@H](C#N)NC(=O)C3(N)CCOCC3)cc2)cc1,Active,Active
